How the values were obtained:
[1] = target: Cyclin-dependent kinase 9 (Homo sapiens, UniProt P50750); experiment: Inhibition of CDK9 in human MEC1 cells assessed as decrease in RNA polymerase 2 phosphorylation at Ser 2 residues in CTD domain after 2 hrs by immunoblotting analysis; assay type: cell-based
Homo sapiens = species: Homo sapiens; experiment: Induction of apoptosis in human MEC1 cells assessed as decrease in MCL-1 level after 2 hrs by immunoblotting analysis; assay type: functional, cell-based
Canis familiaris [2] = experiment: AUC (0 to infinity) in beagle dog at 2 mg/kg, iv by LC-MS/MS analysis; assay type: ADME, organism-based, Canis lupus familiaris; set-up: dose 2 mg/kg, route intravenous, time infinity; conditions: in vivo
Summary of the method: (§1)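 Non-compartmental PK. Male SD rats 190-210 g, mice and beagle dogs acclimatized one week, fasted 12 h with water, split into iv and po groups (mice 48, rats 6, dogs 6). iv 3/3/2 mg/kg (mice/rats/dogs); po 10/20/10 mg/kg; vehicle DMSO in 5% glucose water. Blood at 2 or 5 to 720 min; plasma protein-precipitated with methanol, caffeine internal standard, LC-MS/MS.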

Canis familiaris [3] = experiment: AUC (0 to infinity) in beagle dog at 10 mg/kg, po by LC-MS/MS analysis; assay type: ADME, organism-based, Canis lupus familiaris; set-up: dose 10 mg/kg, time infinity, route oral; conditions: in vivo; summary of the method: as §1
[4] = Apparent volume of distribution in Sprague-Dawley rat at 3 mg/kg, iv by LC-MS/MS analysis; assay type: ADME, organism-based; conditions: in vivo, read-out: Vz; summary of the method: as §1
[5] = target: Activin receptor type-1B (Homo sapiens) (UniProt P36896); experiment: Binding affinity to wild-type human ACVR1B (S187 to I505 residues) expressed in bacterial expression system assessed as remaining unbound target protein level at 1000 nM by Kinomescan method relative to control
Summary of the method: (§2)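 Single-point competition binding screen across a panel of 468 kinases and mutants, with the inhibitor at 1 μM. Binding is read out as percent of a DMSO control, and targets below 1 percent control were classed as strong binders.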

[6] = target: Atypical kinase COQ8A, mitochondrial (Homo sapiens) (UniProt Q8NI60); experiment: Binding affinity to wild-type human […] length ADCK3 (M280 to Q647 residues) expressed in bacterial expression system assessed as remaining unbound target protein level at 1000 nM by Kinomescan method relative to control; summary of the method: as §2
[7] = target: Aurora kinase B (Homo sapiens) (UniProt Q96GD4); experiment: Binding affinity to wild-type human partial length AURKB (D25 to A303 residues) expressed in mammalian expression system assessed as remaining unbound target protein level at 1000 nM by Kinomescan method relative to control
Summary of the method: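 Profiled in a KINOMEscan binding panel with the inhibitor at a single concentration of 1 μM. Binding to each kinase was read out as percent of control, relative to a DMSO control. Strong binders were defined as those with a percent control value below 1.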

[8] = target: Protein-tyrosine kinase 6 (Homo sapiens) (UniProt Q13882); experiment: Binding affinity to wild-type human partial length BRK (L166 to T451 residues) expressed in bacterial expression system assessed as remaining unbound target protein level at 1000 nM by Kinomescan method relative to control
Summary of the method: (§3)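 KINOMEscan competition binding profile across a panel of 468 kinases and mutants, with the inhibitor tested at a single concentration of 1 μM. Binding is reported as percent of control, meaning signal relative to a DMSO control.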

[9] = target: Serine/threonine-protein kinase BRSK2 (Homo sapiens) (UniProt Q8IWQ3); experiment: Binding affinity to wild-type human full length BRSK2 (M1 to L674 residues) expressed in bacterial expression system assessed as remaining unbound target protein level at 1000 nM by Kinomescan method relative to control; summary of the method: as §2
[10] = target: Calcium/calmodulin-dependent protein kinase type 1G (Homo sapiens) (UniProt Q96NX5); experiment: Binding affinity to wild-type human partial length CAMK1G (M1 to A342 residues) expressed in bacterial expression system assessed as remaining unbound target protein level at 1000 nM by Kinomescan method relative to control; summary of the method: as §3
[11] = target: Peripheral plasma membrane protein CASK (Homo sapiens) (UniProt O14936); experiment: Binding affinity to wild-type human partial length CASK (M1 to H315 residues) expressed in mammalian expression system assessed as remaining unbound target protein level at 1000 nM by Kinomescan method relative to control; summary of the method: as §3
[12] = test system: Receptor-type tyrosine-protein kinase FLT3 (Homo sapiens), P36888 [UNDEFINED MUTATION]; experiment: Binding affinity to human partial length FLT3 ITD mutant expressed in bacterial expression system assessed as remaining unbound target protein level at 1000 nM by Kinomescan method relative to control
Summary of the method: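 KINOMEscan competition-binding profiling across the panel of 468 kinases and mutants, with inhibitor tested at 1 μM. Binding is expressed as percent of control, with DMSO as the reference control.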

[13] = target: Glycogen synthase kinase-3 beta (Homo sapiens) (UniProt P49841); experiment: Binding affinity to wild-type human full length GSK3B (M1 to T433 residues) expressed in mammalian expression system assessed as remaining unbound target protein level at 1000 nM by Kinomescan method relative to control; summary of the method: as §2
[14] = target: Inhibitor of nuclear factor kappa-B kinase subunit epsilon (Homo sapiens) (UniProt Q14164); experiment: Binding affinity to wild-type human full length IKK-epsilon (M1 to V716 residues) expressed in mammalian expression system assessed as remaining unbound target protein level at 1000 nM by Kinomescan method relative to control; summary of the method: as §3
[15] = target: Serine/threonine-protein kinase LATS1 (Homo sapiens) (UniProt O95835); experiment: Binding affinity to wild-type human partial length LATS1 (Q678 to V1130 residues) expressed in bacterial expression system assessed as remaining unbound target protein level at 1000 nM by Kinomescan method relative to control
[16] = target: Serine/threonine-protein kinase 10 (Homo sapiens) (UniProt O94804); experiment: Binding affinity to wild-type human partial length LOK (E16 to V314 residues) expressed in bacterial expression system assessed as remaining unbound target protein level at 1000 nM by Kinomescan method relative to control
[17] = target: Serine/threonine-protein kinase Nek9 (Homo sapiens) (UniProt Q8TD19); experiment: Binding affinity to wild-type human partial length NEK9 (P32 to R328 residues) expressed in bacterial expression system assessed as remaining unbound target protein level at 1000 nM by Kinomescan method relative to control
[18] = target: cAMP-dependent protein kinase catalytic subunit alpha (Homo sapiens) (UniProt P17612); experiment: Binding affinity to wild-type human partial length PKAC-alpha (G10 to F351 residues) expressed in bacterial expression system assessed as remaining unbound target protein level at 1000 nM by Kinomescan method relative to control
[19] = target: Tyrosine-protein kinase Srms (Homo sapiens) (UniProt Q9H3Y6); experiment: Binding affinity to wild-type human partial length SRMS (L208 to P488 residues) expressed in mammalian expression system assessed as remaining unbound target protein level at 1000 nM by Kinomescan method relative to control
[20] = target: Testis-specific serine/threonine-protein kinase 3 (Homo sapiens) (UniProt Q96PN8); experiment: Binding affinity to wild-type human full length TSSK3 (M1 to T268 residues) expressed in mammalian expression system assessed as remaining unbound target protein level at 1000 nM by Kinomescan method relative to control; summary of the method: as §3
Testis-specific serine/threonine-protein kinase 3 (Homo sapiens), sequence (Q96PN8 whole entry, the tested form may be a part): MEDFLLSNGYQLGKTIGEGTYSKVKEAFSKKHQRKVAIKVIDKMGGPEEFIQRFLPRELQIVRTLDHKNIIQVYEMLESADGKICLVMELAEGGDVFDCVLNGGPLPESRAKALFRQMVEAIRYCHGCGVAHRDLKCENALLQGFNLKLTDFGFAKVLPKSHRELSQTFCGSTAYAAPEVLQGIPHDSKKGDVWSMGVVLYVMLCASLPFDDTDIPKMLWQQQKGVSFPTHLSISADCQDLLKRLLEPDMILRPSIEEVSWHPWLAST

Cyclin-dependent kinase 9, sequence (P50750 whole entry, the tested form may be a part): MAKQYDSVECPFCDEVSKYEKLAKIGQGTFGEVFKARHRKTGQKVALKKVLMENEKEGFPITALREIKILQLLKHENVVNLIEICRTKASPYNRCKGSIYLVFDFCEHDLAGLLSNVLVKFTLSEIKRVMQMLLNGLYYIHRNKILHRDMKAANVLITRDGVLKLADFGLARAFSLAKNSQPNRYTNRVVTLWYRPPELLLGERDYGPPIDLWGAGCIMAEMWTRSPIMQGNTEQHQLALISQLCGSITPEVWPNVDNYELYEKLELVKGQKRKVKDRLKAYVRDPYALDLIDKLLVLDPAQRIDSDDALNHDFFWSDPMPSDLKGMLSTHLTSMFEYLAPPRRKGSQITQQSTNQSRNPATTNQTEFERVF
Inhibitor of nuclear factor kappa-B kinase subunit epsilon (Homo sapiens), sequence (Q14164 whole entry, the tested form may be a part): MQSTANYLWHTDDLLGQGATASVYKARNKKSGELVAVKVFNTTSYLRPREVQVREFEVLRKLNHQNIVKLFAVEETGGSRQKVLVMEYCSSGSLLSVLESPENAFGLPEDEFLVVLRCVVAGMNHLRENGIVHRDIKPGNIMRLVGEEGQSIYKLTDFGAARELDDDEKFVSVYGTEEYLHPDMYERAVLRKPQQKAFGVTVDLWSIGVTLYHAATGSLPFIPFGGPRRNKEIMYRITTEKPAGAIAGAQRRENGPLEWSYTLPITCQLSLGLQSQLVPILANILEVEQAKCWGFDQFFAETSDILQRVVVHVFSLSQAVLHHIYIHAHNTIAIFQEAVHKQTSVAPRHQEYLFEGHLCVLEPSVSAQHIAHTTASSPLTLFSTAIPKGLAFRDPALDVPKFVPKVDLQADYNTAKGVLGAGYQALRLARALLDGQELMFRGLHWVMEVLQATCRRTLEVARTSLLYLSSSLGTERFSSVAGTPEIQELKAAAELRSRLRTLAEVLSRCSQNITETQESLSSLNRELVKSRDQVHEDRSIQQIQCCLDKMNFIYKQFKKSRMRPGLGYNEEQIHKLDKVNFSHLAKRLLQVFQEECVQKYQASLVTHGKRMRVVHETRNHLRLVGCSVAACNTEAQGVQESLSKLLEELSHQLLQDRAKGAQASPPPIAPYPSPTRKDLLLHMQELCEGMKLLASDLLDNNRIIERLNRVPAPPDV
Calcium/calmodulin-dependent protein kinase type 1G (Homo sapiens), sequence (Q96NX5 whole entry, the tested form may be a part): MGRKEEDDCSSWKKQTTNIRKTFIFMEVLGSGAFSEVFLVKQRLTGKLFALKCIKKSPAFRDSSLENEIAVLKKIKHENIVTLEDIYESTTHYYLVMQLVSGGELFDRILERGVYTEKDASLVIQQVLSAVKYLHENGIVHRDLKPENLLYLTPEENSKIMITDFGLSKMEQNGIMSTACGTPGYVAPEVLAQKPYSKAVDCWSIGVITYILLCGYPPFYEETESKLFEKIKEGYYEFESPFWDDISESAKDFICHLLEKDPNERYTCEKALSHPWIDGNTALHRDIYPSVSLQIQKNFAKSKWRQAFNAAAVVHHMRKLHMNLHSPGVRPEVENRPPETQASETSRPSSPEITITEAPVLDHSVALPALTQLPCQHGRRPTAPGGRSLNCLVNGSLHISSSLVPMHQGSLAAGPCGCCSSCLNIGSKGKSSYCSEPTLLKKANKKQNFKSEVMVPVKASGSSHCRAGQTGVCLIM
Aurora kinase B (Homo sapiens), sequence (Q96GD4 whole entry, the tested form may be a part): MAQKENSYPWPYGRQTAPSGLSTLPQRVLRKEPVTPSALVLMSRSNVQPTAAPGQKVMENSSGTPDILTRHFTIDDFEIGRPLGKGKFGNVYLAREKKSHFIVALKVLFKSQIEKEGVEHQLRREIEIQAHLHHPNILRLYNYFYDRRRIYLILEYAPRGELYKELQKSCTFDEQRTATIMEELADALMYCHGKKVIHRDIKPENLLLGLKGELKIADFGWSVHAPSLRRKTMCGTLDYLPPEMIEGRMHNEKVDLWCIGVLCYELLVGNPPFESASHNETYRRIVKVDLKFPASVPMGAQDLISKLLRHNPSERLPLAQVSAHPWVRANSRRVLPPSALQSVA
Serine/threonine-protein kinase BRSK2 (Homo sapiens), sequence (Q8IWQ3 whole entry, the tested form may be a part): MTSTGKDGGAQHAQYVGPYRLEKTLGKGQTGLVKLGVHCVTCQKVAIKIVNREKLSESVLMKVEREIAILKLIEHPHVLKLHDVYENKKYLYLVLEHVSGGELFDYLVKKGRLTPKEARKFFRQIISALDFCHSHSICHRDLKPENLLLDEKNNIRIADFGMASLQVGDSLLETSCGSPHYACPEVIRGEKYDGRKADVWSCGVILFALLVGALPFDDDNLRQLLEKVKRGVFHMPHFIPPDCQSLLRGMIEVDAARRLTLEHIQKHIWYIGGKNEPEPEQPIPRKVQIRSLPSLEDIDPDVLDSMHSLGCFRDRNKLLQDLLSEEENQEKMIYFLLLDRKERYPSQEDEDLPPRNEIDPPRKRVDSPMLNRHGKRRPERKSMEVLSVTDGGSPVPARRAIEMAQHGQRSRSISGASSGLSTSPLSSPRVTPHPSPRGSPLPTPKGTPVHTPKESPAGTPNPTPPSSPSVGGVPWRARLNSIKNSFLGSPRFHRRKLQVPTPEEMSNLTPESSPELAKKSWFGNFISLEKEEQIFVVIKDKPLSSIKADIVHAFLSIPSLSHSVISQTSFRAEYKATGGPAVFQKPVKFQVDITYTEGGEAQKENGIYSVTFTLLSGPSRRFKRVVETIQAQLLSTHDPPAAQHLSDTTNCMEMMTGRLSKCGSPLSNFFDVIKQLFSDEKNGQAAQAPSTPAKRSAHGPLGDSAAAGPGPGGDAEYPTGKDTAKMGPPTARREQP
Protein-tyrosine kinase 6 (Homo sapiens), sequence (Q13882 whole entry, looked up, the tested form may be a part): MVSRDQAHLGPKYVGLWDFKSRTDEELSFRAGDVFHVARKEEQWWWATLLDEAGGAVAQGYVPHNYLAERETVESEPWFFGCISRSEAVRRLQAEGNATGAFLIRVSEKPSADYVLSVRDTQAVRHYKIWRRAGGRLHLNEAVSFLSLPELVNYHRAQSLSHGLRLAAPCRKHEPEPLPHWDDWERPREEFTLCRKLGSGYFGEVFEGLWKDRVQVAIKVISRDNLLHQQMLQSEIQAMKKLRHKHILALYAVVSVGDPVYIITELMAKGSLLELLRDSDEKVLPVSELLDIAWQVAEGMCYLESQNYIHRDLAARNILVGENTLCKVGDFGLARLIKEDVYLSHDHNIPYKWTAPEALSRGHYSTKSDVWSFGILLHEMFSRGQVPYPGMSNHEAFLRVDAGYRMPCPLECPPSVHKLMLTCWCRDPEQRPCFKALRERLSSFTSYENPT
Tyrosine-protein kinase Srms (Homo sapiens), sequence (Q9H3Y6 whole entry, the tested form may be a part): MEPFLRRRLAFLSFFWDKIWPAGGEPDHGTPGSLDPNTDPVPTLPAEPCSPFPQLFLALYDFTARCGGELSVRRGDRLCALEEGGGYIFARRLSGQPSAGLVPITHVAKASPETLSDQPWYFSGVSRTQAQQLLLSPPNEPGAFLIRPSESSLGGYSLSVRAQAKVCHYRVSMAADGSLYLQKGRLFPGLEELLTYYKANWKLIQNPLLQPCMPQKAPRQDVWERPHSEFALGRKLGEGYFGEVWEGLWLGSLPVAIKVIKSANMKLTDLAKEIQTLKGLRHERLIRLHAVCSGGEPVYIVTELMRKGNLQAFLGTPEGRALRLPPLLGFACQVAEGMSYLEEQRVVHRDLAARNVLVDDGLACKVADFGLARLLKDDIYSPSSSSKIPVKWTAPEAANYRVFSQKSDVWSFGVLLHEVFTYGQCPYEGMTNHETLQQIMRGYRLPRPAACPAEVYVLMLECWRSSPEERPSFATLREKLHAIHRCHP
Serine/threonine-protein kinase LATS1 (Homo sapiens), sequence (O95835 whole entry, the tested form may be a part): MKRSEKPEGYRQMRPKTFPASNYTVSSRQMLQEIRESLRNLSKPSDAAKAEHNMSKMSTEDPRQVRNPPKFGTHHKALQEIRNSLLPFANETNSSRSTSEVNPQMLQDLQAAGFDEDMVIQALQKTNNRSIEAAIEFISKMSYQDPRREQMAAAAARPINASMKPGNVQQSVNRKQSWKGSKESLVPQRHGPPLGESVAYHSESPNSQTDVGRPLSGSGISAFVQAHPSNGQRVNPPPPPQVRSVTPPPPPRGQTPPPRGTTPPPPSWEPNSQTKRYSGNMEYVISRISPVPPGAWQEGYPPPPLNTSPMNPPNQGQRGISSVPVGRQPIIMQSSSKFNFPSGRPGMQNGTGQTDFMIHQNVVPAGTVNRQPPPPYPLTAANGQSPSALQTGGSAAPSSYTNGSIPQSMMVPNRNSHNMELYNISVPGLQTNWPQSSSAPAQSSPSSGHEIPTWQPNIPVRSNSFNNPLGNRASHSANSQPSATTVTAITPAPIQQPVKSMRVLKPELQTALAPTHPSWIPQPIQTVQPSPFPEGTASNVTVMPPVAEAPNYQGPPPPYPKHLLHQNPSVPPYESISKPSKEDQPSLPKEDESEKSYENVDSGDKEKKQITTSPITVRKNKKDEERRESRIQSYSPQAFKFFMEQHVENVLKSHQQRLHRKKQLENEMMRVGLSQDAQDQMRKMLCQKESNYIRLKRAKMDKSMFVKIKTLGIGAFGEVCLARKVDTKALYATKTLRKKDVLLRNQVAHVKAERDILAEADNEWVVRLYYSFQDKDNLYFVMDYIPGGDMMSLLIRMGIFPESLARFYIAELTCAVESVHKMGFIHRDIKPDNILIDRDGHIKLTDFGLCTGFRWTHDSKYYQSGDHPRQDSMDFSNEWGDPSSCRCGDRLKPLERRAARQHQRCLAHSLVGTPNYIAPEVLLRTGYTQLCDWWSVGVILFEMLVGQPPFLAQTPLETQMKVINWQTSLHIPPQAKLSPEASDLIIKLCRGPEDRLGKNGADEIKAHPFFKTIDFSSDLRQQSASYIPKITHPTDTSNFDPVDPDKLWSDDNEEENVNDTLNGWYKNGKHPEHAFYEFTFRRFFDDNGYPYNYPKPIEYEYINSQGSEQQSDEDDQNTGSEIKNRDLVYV

COCCN[C@H]1CC[C@H](Nc2cc(-c3csc(NCC4(C#N)CCOCC4)n3)c(Cl)cn2)CC1
EC50 [1]: < 100 nM | inhibition [1]: Dose-dependent effect | Activity (Homo sapiens): Dose-dependent effect | AUC (Canis familiaris [2]): 3121.69 ng·h/mL | AUC (Canis familiaris [3]): 16735.55 ng·h/mL | Vd [4]: 44.5 L/kg | Activity [5]: 92% | Activity [6]: 88% | Activity [7]: 100% | Activity [8]: 95% | Activity [9]: 75% | Activity [10]: 94% | Activity [11]: 81% | Activity [12]: 89% | Activity [13]: 98% | Activity [14]: 99% | Activity [15]: 96% | Activity [16]: 100% | Activity [17]: 89% | Activity [18]: 87% | Activity [19]: 89% | Activity [20]: 99%
